This note sets out measurements from ChEMBL document CHEMBL2163266, “3,3'-Disubstituted bipolar biphenyls as inhibitors of nuclear receptor coactivator binding” (Bioorg Med Chem Lett, 2012).

Activity calls are given as the source filed them. The rule behind the calls is not given here.

For data set [1], the target named is T1, Estrogen receptor (Homo sapiens) (UniProt P03372).
T1 sequence (whole entry): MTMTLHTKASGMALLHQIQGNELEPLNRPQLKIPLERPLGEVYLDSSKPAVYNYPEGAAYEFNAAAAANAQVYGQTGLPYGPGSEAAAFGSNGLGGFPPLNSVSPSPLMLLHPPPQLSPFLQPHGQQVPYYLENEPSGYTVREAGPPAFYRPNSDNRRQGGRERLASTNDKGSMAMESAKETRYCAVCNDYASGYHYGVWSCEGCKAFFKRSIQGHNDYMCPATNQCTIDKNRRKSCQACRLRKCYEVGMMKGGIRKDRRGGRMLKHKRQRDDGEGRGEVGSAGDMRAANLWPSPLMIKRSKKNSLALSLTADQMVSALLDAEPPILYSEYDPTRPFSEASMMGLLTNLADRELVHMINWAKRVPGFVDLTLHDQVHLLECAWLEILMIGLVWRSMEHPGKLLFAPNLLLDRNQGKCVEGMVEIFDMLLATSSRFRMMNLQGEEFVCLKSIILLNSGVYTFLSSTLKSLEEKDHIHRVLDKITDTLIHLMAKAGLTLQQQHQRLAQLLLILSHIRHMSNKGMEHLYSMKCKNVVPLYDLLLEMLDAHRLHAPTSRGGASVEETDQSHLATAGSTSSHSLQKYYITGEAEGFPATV
Nature of the data set: Antagonist activity at ERalpha co-activator binding domain expressed in human HepG2 cells assessed as inhibition of E2-induced […] LXXLL2 binding measured as decrease in […] activity after 40 hrs by luciferase reporter gene assay. Type of data set: cell-based. More on the design: concentration or dose not given beside the values. An outline of the steps: (§1)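 HepG2 cells co-transfected with VP16-ERα, pM-GRIP1-LXXLL2, the 5xGal4-Luc3 reporter and a pCMV-β-gal normalization control. Serial twofold dilutions given with or without 1 nM estradiol, 40 h, then reporter read. Scored as >50% increase or decrease in reporter activity within concentration bands (<20, 20–50, >50 µM); <20% change scored 0.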

Data set [2] has as its target T1, Estrogen receptor (Homo sapiens). Nature of the data set: Agonist activity at ERalpha co-activator binding domain expressed in human HepG2 cells assessed as […] LXXLL2 binding measured as […] activity at <20 uM. The format is cell-based. An outline of the steps: as §1
Another data set concerns CV-1. The experiment in a line: Cytotoxicity against african green monkey CV1 cells at >50 uM. The format is cell-based. To be noted: chlorocebus aethiops.
For data set [3], the target named is T1, Estrogen receptor (Homo sapiens). The experiment in a line: Antagonist activity at ERalpha co-activator binding domain expressed in human HepG2 cells assessed as inhibition of E2-induced […] LXXLL2 binding measured as decrease in […] activity at 20 to 50 uM after 40 hrs by luciferase reporter gene assay. The format is cell-based. Summed up: as §1
(In general: In a reporter assay the amount or activity of a reporter protein is the signal.)

The subject of the next data set is HepG2. Nature of the data set: Cytotoxicity against human HepG2 cells expressing ERalpha co-activator binding domain at >50 uM. The format is cell-based.
In data set [4] the test system is MCF7. Nature of the data set: Effect on E2-induced IDH3A expression in human MCF7 cells at 20 uM incubated for 2 hrs measured after 14 hrs by qPCR analysis. The format is functional, cell-based. Summed up: (§2)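 MCF-7 (ER+) cells pretreated 2 h with 20 µM compound, then exposed to vehicle or estradiol for 14 h before target gene expression was measured.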
For data set [5], the target named is T1, Estrogen receptor (Homo sapiens). The experiment in a line: Antagonist activity at ERalpha in human MCF7 cells assessed as reduction in E2-induced PR expression at 20 uM incubated for 2 hrs prior to E2-induction measured after 14 hrs by qPCR analysis. The format is functional, cell-based. More on the design: scale not given: the % may be the effect or the level left. An outline of the steps: as §2
Background: In qPCR the cycle at which signal appears reflects the starting amount.

For data set [6] the target is unchanged. The experiment in a line: Antagonist activity at ERalpha in human MCF7 cells assessed as reduction in E2-induced PS2 expression at 20 uM incubated for 2 hrs prior to E2-induction measured after 14 hrs by qPCR analysis. Also noted: scale not given: the % may be the effect or the level left. The format is functional, cell-based. Summed up: as §2
The test system of data set [7] is MCF7. The experiment in a line: Effect on IDH3A expression in human MCF7 cells at 20 uM incubated for 2 hrs measured after 14 hrs by qPCR analysis relative to E2. The format is functional, cell-based. An outline of the steps: as §2
Data set [8] has as its target T1, Estrogen receptor (Homo sapiens). Nature of the data set: Antagonist activity at ERalpha in human MCF7 cells assessed as reduction in E2-induced SDF1 expression at 20 uM incubated for 2 hrs prior to E2-induction measured after 14 hrs by qPCR analysis. The format is functional, cell-based. Also noted: scale not given: the % may be the effect or the level left. An outline of the steps:
as §2

For data set [9] the target is unchanged. Nature of the data set: Agonist activity at ERalpha in human MCF7 cells assessed as increase in PR expression at 20 uM incubated for 2 hrs measured after 14 hrs by qPCR analysis relative to E2. Type of data set: functional, cell-based. An outline of the steps:
as §2

The target is the same in data set [10]. Nature of the data set: Agonist activity at ERalpha in human MCF7 cells assessed as increase in PS2 expression at 20 uM incubated for 2 hrs measured after 14 hrs by qPCR analysis relative to E2. Type of data set: functional, cell-based. An outline of the steps: as §2
The target is the same in data set [11]. The experiment in a line: Agonist activity at ERalpha in human MCF7 cells assessed as increase in SDF1 expression at 20 uM incubated for 2 hrs measured after 14 hrs by qPCR analysis relative to E2. Type of data set: functional, cell-based. Summed up: as §2
For data set [12] the target is unchanged. Nature of the data set: Antagonist activity at ERalpha co-activator binding domain in human Hec1 cells assessed as inhibition of co-activator binding by reporter gene assay. The format is cell-based.
Data set [13] has the same target. Nature of the data set: Binding affinity to ERalpha co-activator binding domain by TR-FRET assay. In general terms: TR-FRET usually uses a lanthanide donor and a delayed reading to cut background.
For data set [14] the target is unchanged. Nature of the data set: Activity at ERalpha in human MCF7 cells assessed as increase in E2-induced PR expression at 20 uM incubated for 2 hrs prior to E2-induction measured after 14 hrs by qPCR analysis. The format is cell-based. An outline of the steps: as §2
For data set [15] the target is unchanged. The experiment in a line: Activity at ERalpha in human MCF7 cells assessed as increase in E2-induced PS2 expression at 20 uM incubated for 2 hrs prior to E2-induction measured after 14 hrs by qPCR analysis. The format is cell-based. An outline of the steps: as §2

Consider `CCOC(=O)COc1ccc(-c2ccc(OCCN(C)C)c(C(C)C)c2)cc1C(C)C`, for which, in data set [1], the Activity is less than 20%.

Take `CCOC(=O)COc1ccc(-c2ccc(O)c(Cc3ccccc3)c2)cc1Cc1ccccc1`: the Activity in data set [1] was less than 20%.

`CCOC(=O)COc1ccc(-c2ccc(O)cc2)cc1`: the Activity in data set [1] was less than 20%; in [2], more than 50%.

In general, inhibition refers to the drop in the measured response relative to a control, in per cent. Consider `CCOC(=O)COc1ccc(-c2ccc(O)c(C(C)C)c2)cc1C(C)C`, for which the Activity entry in the data set on CV-1 is “Toxic”. Further, in data set [3], the inhibition is more than 50%.

`CCOC(=O)COc1ccc(-c2ccc(OCCN(C)C)cc2)cc1`: the values for the Activity in data set [1] and in [2] were less than 20% and more than 50%, respectively.

For the compound `CCOC(=O)COc1ccc(-c2ccc(OCCN(C)C)c(C(C)CC)c2)cc1C(C)CC` (stereo unspecified), the Activity result in the data set on CV-1 was “Toxic”; in the data set on HepG2, “Toxic”; in data set [2], more than 50%.

With `CC(C)c1cc(-c2ccc(OCC(=O)O)c(C(C)C)c2)ccc1OCCN(C)C`, the Activity in data set [1] is less than 20%; in [5], more than 20%; in data set [8] it was more than 20%. The outcome (in the data set on MCF7 [4]; in data set [6]; with MCF7 [7]; in [9]; in data set [10]; in [11]) was inactive. Besides, in data set [12], the inhibition result is “Active”. Moreover, in data set [13], the result was Active.

In the case of `CN(C)CCOc1ccc(-c2ccc(OCC(=O)O)c(C(C)(C)C)c2)cc1C(C)(C)C`, the Activity in [14], in data set [8], in data set [15], in data set [9], in [10] and in data set [11] was more than 20% throughout. Also, the outcome in the data set on MCF7 [4] and in the data set with MCF7 [7] was inactive. The inhibition result in data set [12] was “Active”. In addition, the result in data set [13] was Active.

Consider `CN(C)CCOc1ccc(-c2ccc(OCC(=O)O)cc2)cc1`, for which the Activity is less than 20% in data set [1]; more than 20% in data set [5]; more than 20% in data set [8]; more than 20% in data set [9]; more than 20% in data set [10]; more than 20% in data set [11]. Further, the result (with MCF7 [4]; in [6]; in the data set on MCF7 [7]) was inactive. Besides, the inhibition entry in data set [12] is “Active”. In data set [13], the outcome was Active.

In the case of `CCOC(=O)COc1ccc(-c2ccc(O)c(C(C)CC)c2)cc1C(C)CC` (stereo unspecified), the Activity entry in the data set on CV-1 was “Toxic”. In addition, the inhibition in [3] was more than 50%.

Consider `CCOC(=O)COc1ccc(-c2ccc(O)c(C(C)(C)C)c2)cc1C(C)(C)C`, for which the Activity was less than 20% in [1] and more than 50% in data set [2].

In the case of `CCOC(=O)COc1ccc(-c2ccc(OCCN(C)C)c(C(C)(C)C)c2)cc1C(C)(C)C`, the Activity was less than 20% in data set [1] and “Toxic” with CV-1.

As to `CCC(C)c1cc(-c2ccc(OCC(=O)O)c(C(C)CC)c2)ccc1OCCN(C)C` (stereo unspecified), the result (in the data set on MCF7 [4]; in the data set with MCF7 [7]; in data set [9]; in data set [10]; in data set [11]) was inactive. In addition, the Activity in [5], in data set [6] and in data set [8] was more than 20% throughout. Also, the inhibition entry in [12] was “Active”. For the same compound, the result in [13] was Active.

As for `CCOC(=O)COc1ccc(-c2ccc(OCCN(C)C)c(Cc3ccccc3)c2)cc1Cc1ccccc1`, the Activity entry with CV-1 is “Toxic”.

`CN(C)CCOc1ccc(-c2ccc(OCC(=O)O)c(Cc3ccccc3)c2)cc1Cc1ccccc1`: the result (in the data set on MCF7 [4]; in [6]; with MCF7 [7]; in data set [9]; in [10]; in [11]) was inactive. The Activity in data set [5] and in data set [8] was more than 20% in each case. Further, in data set [3], the inhibition was more than 50%. Further, the inhibition entry in [12] is “Active”. In addition, the outcome in [13] was Active.
